Converted amounts (≈) assume the structure as drawn. The source made the active and inactive calls. The rule behind the calls is not given here.
Columns and labels:
[1] = tested on: Pichia kudriavzevii; experiment: Antifungal activity against Candida krusei ATCC 6258 incubated for 48 hrs by modified CLSI M27-A3 protocol based method; type: functional; conditions: ATCC 6258, 48 h; for MIC: read-out: MIC100
Summary of the method: (§1)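 For C. albicans ATCC 10231, C. krusei ATCC 6258 and C. parapsilosis ATCC 22019, MIC-0 was read, meaning complete growth inhibition. For azole controls, MIC-2 (50% growth inhibition) was reported instead. Caspofungin and voriconazole were tested here; other controls came from earlier work.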

[2] = tested on: Candida albicans; experiment: Induction of membrane permeabilization in Candida albicans ATCC 10231 at 1 to 4 times MIC incubated for 1 hr by propidium iodide staining based fluorescence microscopy; type: functional, organism-based
Summary of the method: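 C. albicans ATCC 10231 treated at 1× and 4× MIC and stained with propidium iodide, a membrane-impermeant dye, to detect membrane damage. Untreated cells, FLC (7.8 µg/mL) and KANB (C14) (7.8 µg/mL) serve as comparators.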

[3] = tested on: Candida albicans; experiment: Antifungal activity against ITC and FLC-resistant Candida albicans ATCC MYA-90819 incubated for 48 hrs by modified CLSI M27-A3 protocol based method; type: functional; conditions: ATCC MYA-90819, 48 h
[4] = tested on: Aspergillus terreus; experiment: Antifungal activity against Aspergillus terreus ATCC MYA-3633 incubated for 48 hrs by CLSI M38-A2 protocol based method; type: functional; conditions: ATCC MYA-3633, 48 h; for MIC: read-out: MIC100
[5] = tested on: Aspergillus flavus; experiment: Antifungal activity against Aspergillus flavus ATCC MYA-3631 incubated for 48 hrs by CLSI M38-A2 protocol based method; type: functional; conditions: ATCC MYA-3631, 48 h, read-out: MIC100
[6] = tested on: Candida albicans; experiment: Antifungal activity against ITC and FLC-susceptible Candida albicans ATCC MYA-2876 incubated for 48 hrs by modified CLSI M27-A3 protocol based method; type: functional; conditions: ATCC MYA-2876, 48 h
Summary of the method: (§2)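 Because these Candida strains show trailing growth, MIC-2 was read, meaning 50% growth inhibition. Caspofungin and voriconazole were tested here; other controls came from earlier work.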

[7] = tested on: Candida albicans; experiment: Antifungal activity against ITC and FLC-resistant Candida albicans ATCC 1237 incubated for 48 hrs by modified CLSI M27-A3 protocol based method; type: functional; conditions: ATCC 1237, 48 h; summary of the method: as §2
[8] = tested on: Candida parapsilosis; experiment: Antifungal activity against Candida parapsilosis ATCC 22019 incubated for 48 hrs by modified CLSI M27-A3 protocol based method; type: functional; conditions: Lodderomyces parapsilosis, ATCC 22019, 48 h; for MIC: read-out: MIC100; summary of the method: as §1
[9] = tested on: Candida albicans; experiment: Antifungal activity against Candida albicans ATCC 64124 incubated for 48 hrs by modified CLSI M27-A3 protocol based method; type: functional; conditions: ATCC 64124, 48 h
[10] = tested on: Nakaseomyces glabratus; experiment: Antifungal activity against Candida glabrata ATCC 2001 incubated for 48 hrs by modified CLSI M27-A3 protocol based method; type: functional; conditions: ATCC 2001, 48 h
[11] = tested on: Candida albicans; experiment: Antifungal activity against Candida albicans ATCC 10231 incubated for 48 hrs by modified CLSI M27-A3 protocol based method; type: functional; conditions: ATCC 10231, 48 h, read-out: MIC100; summary of the method: as §1
[12] = tested on: Candida albicans; experiment: Antifungal activity against ITC and FLC-susceptible Candida albicans ATCC MYA-2310 incubated for 48 hrs by modified CLSI M27-A3 protocol based method; type: functional; conditions: ATCC MYA-2310, 48 h
[13] = tested on: Candida albicans; experiment: Antifungal activity against ITC and FLC-resistant Candida albicans ATCC MYA-1003 incubated for 48 hrs by modified CLSI M27-A3 protocol based method; type: functional; conditions: ATCC MYA-1003, 48 h; summary of the method: as §2
[14] = tested on: Aspergillus nidulans; experiment: Antifungal activity against Aspergillus nidulans ATCC 38163 incubated for 48 hrs by CLSI M38-A2 protocol based method; type: functional; conditions: ATCC 38163, 48 h; for MIC: read-out: MIC100
[15] = tested on: Candida albicans; experiment: Antifungal activity against Candida albicans ATCC 10231 at 0.5 to 4 times MIC incubated for 3 to 24 hrs by time kill assay
[16] = tested on: BEAS-2B; experiment: Toxicity in human BEAS2B cells assessed as cell viability at 15.6 ug/ml incubated for 24 hrs by resazurin dye based assay
[17] = Hemolytic activity in mouse erythrocytes assessed as hemolysis level at 15.6 ug/ml incubated for 1 hr at 37 degC; type: ADME, cell-based, Erythrocyte; conditions: read-out: Activity
Summary of the method: (§3)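 Mouse erythrocytes incubated 1 h at 37 °C with test agents over 1.95 to 125 µg/mL. Percent lysis is read for each concentration.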

[18] = Hemolytic activity in mouse erythrocytes assessed as hemolysis level at 125 ug/ml incubated for 1 hr at 37 degC; type: ADME, cell-based, Erythrocyte; conditions: read-out: Activity; summary of the method: as §3
[19] = Hemolytic activity in mouse erythrocytes assessed as hemolysis level at 31.3 ug/ml incubated for 1 hr at 37 degC; type: ADME, cell-based, Erythrocyte; conditions: read-out: Activity; summary of the method: as §3
[20] = in vitro; conditions: mouse
[21] = tested on: A549; experiment: Toxicity in human A549 cells assessed as cell viability at 15.6 ug/ml incubated for 24 hrs by resazurin dye based assay; conditions: a549, 24 h
[22] = Hemolytic activity in mouse erythrocytes assessed as hemolysis level at 7.8 ug/ml incubated for 1 hr at 37 degC; type: ADME, cell-based, Erythrocyte; conditions: read-out: Activity; summary of the method: as §3
[23] = Hemolytic activity in mouse erythrocytes assessed as hemolysis level at 1.95 ug/ml incubated for 1 hr at 37 degC; type: ADME, cell-based, Erythrocyte; conditions: read-out: Activity; summary of the method: as §3
[24] = Hemolytic activity in mouse erythrocytes assessed as hemolysis level at 3.9 ug/ml incubated for 1 hr at 37 degC; type: ADME, cell-based, Erythrocyte; conditions: read-out: Activity; summary of the method: as §3
[25] = tested on: Candida albicans; experiment: Effect on sterol composition in Candida albicans ATCC 64124 assessed as eburicol level at 1.95 ug/mL incubated for 10 mins by LC-MS analysis (reference value: 6.28%)
[26] = tested on: Candida albicans; experiment: Effect on sterol composition in Candida albicans ATCC 10231 assessed as unknown sterol level at 0.125 ug/mL incubated for 10 mins by GC-MS analysis (reference value: 1.88 to 2.78%)
[27] = Toxicity in human A549 cells assessed as reduction in cell viability incubated for 24 hrs by resazurin dye based assay
Summary of the method: (§4)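 Toxicity tested in the nucleated lines A549 and BEAS-2B to give EC50 values. Selectivity index is EC50 against the mammalian line divided by the MIC against a given fungal strain.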

[28] = tested on: Candida albicans; experiment: Effect on sterol composition in Candida albicans ATCC 10231 assessed as lanosterol level at 0.125 ug/mL incubated for 10 mins by GC-MS analysis (reference value: 4.17%)
[29] = tested on: Candida albicans; experiment: Effect on sterol composition in Candida albicans ATCC 10231 assessed as ergosterol level at 0.125 ug/mL incubated for 10 mins by GC-MS analysis (reference value: 91.15%)
[30] = tested on: Candida albicans; experiment: Effect on sterol composition in Candida albicans ATCC 64124 assessed as lanosterol level at 1.95 ug/mL incubated for 10 mins by LC-MS analysis (reference value: 29.38%)
[31] = tested on: Candida albicans; experiment: Effect on sterol composition in Candida albicans ATCC 64124 assessed as ergosterol level at 1.95 ug/mL incubated for 10 mins by LC-MS analysis (reference value: 54.72%)
[32] = Toxicity in human BEAS2B cells assessed as reduction in cell viability incubated for 24 hrs by resazurin dye based assay; conditions: BEAS-2B cells; summary of the method: as §4
[33] = tested on: Candida albicans; experiment: Effect on sterol composition in Candida albicans ATCC 64124 assessed as unknown sterol level at 1.95 ug/mL incubated for 10 mins by LC-MS analysis (reference value: 2.67 to 6.98%)

CCCCCCCCCCC(O)(Cn1cncn1)c1ccc(F)cc1F (stereo not drawn)
MIC [1]: 0.66 µM (≈ 0.241 µg/mL) | Activity [2]: inactive | MIC50 [3]: 85.6 µM (≈ 31.3 µg/mL) | MIC [4]: 10.7 µM (≈ 3.91 µg/mL) | MIC [5]: > 85.6 µM | MIC50 [6]: 21.3 µM (≈ 7.78 µg/mL) | MIC50 [7]: > 85.6 µM | MIC [8]: 0.33 µM (≈ 0.121 µg/mL) | MIC50 [9]: 42.7 µM (≈ 15.6 µg/mL) | MIC50 [10]: 21.3 µM (≈ 7.78 µg/mL) | MIC [11]: 21.3 µM (≈ 7.78 µg/mL) | MIC50 [12]: 21.3 µM (≈ 7.78 µg/mL) | MIC50 [13]: > 85.6 µM | MIC [14]: 0.66 µM (≈ 0.241 µg/mL)

C[C@@H](c1ncncc1F)[C@](O)(Cn1cncn1)c1ccc(F)cc1F [VORICONAZOLE]
Activity [15]: Dose-dependent effect | MIC50 [1]: 0.34 µM (≈ 0.119 µg/mL) | MIC50 [3]: 5.6 µM (≈ 1.96 µg/mL) | MIC50 [4]: 0.34 µM (≈ 0.119 µg/mL) | MIC50 [6]: 5.6 µM (≈ 1.96 µg/mL) | MIC50 [7]: 22.3 µM (≈ 7.79 µg/mL) | MIC50 [8]: < 0.06 µM | MIC50 [9]: 11.2 µM (≈ 3.91 µg/mL) | MIC50 [10]: 0.17 µM (≈ 0.0594 µg/mL) | MIC50 [12]: 2.8 µM (≈ 0.978 µg/mL) | MIC50 [13]: 5.6 µM (≈ 1.96 µg/mL) | MIC50 [14]: 0.06 µM (≈ 0.021 µg/mL)

C[C@@H]1[C@H](O)[C@@H](C)/C=C/C=C/C=C/C=C/C=C/C=C/C=C/[C@H](O[C@@H]2O[C@H](C)[C@@H](O)[C@H](N)[C@@H]2O)C[C@@H]2O[C@](O)(C[C@@H](O)C[C@@H](O)[C@H](O)CC[C@@H](O)C[C@@H](O)CC(=O)O[C@H]1C)C[C@H](O)[C@H]2C(=O)O [AMPHOTERICIN B]
viability [16]: 30% | hemolysis at 1 h, 15.6 ug/ml [17]: 32% | hemolysis at 1 h, 125 ug/ml [18]: 92.6% | MIC [3]: 1.1 µM (≈ 1.02 µg/mL) | hemolysis at 1 h, 31.3 ug/ml [19]: 80% | MIC [4]: 4.2 µM (≈ 3.88 µg/mL) | hemolysis at 1 h ([20]; erythrocyte): 90.3% | MIC ([6]; read-out: MIC100): 2.1 µM (≈ 1.94 µg/mL) | viability [21]: 30% | MIC [8]: 2.1 µM (≈ 1.94 µg/mL) | hemolysis at 1 h, 7.8 ug/ml [22]: 3.7% | hemolysis at 1 h, 1.95 ug/ml [23]: 1.7% | MIC [10]: 2.1 µM (≈ 1.94 µg/mL) | MIC ([12]; read-out: MIC100): 2.1 µM (≈ 1.94 µg/mL) | hemolysis at 1 h, 3.9 ug/ml [24]: 3.4% | MIC [14]: 16.9 µM (≈ 15.6 µg/mL)

OC(Cn1cncn1)(Cn1cncn1)c1ccc(F)cc1F [FLUCONAZOLE]
MIC50 [1]: > 102 µM | Activity [25]: 11.61% | hemolysis at 1 h, 15.6 ug/ml [17]: 0% | hemolysis at 1 h, 125 ug/ml [18]: 13.4% | MIC50 [3]: > 408 µM | Activity [26]: 1.12 - 1.25% | hemolysis at 1 h, 31.3 ug/ml [19]: 7.5% | EC50 at 24 h [27]: > 62.5 µg/mL | Activity [28]: 3.81% | hemolysis at 1 h, 62.5 ug/ml ([20]; mouse erythrocytes): 2.7% | MIC50 [6]: 50.9 µM (≈ 15.6 µg/mL) | MIC50 [8]: 6.4 µM (≈ 1.96 µg/mL) | hemolysis at 1 h, 7.8 ug/ml [22]: 0% | MIC50 [9]: > 408 µM | hemolysis at 1 h, 1.95 ug/ml [23]: 0% | Activity [29]: 93.79% | MIC50 [10]: > 102 µM | MIC50 [12]: > 408 µM | Activity [30]: 30.59% | hemolysis at 1 h, 3.9 ug/ml [24]: 0% | Activity [31]: 48.03% | EC50 at 24 h [32]: > 62.5 µg/mL | Activity [33]: 0.02 - 9.75%

CCCCCC(O)(Cn1cncn1)c1cccc(Cl)c1 (stereo not drawn)
MIC [1]: > 106 µM | MIC50 [3]: 13.3 µM (≈ 3.91 µg/mL) | MIC [4]: 1.6 µM (≈ 0.47 µg/mL) | MIC [5]: 13.3 µM (≈ 3.91 µg/mL) | MIC50 [6]: > 106 µM | MIC50 [7]: 6.6 µM (≈ 1.94 µg/mL) | MIC [8]: > 106 µM | MIC50 [9]: 106 µM (≈ 31.3 µg/mL) | MIC50 [10]: > 106 µM | MIC [11]: > 106 µM | MIC50 [12]: 6.6 µM (≈ 1.94 µg/mL) | MIC50 [13]: > 106 µM | MIC [14]: 0.2 µM (≈ 0.0588 µg/mL)
